TCR-CD3 inh = human TCR-CD3 binding inhibition. inhibition, % at 9.4 µM. 0.37% of 360,000 active. AID 651800. TAMRA-labeled TCR probe fluorescence, biochemical; in the data active = inhibition above about 19%;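 note: recombinant mutant TCR 2C K166C tagged with TAMRA read by polarization; 0% = receptor in buffer alone and 100% = receptor with positive control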
PRMT1 inh = blocks human protein arginine methyltransferase 1; recombinant PRMT1, activity-based probe fluorescence polarization; inhibition, % at 2.79 µM; 1.3% of 370,000 active; AID 652257;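 active = inhibition above about 21% made by adding two undisclosed values, limit read from the data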
Target sequence (Q99873 whole entry, looked up): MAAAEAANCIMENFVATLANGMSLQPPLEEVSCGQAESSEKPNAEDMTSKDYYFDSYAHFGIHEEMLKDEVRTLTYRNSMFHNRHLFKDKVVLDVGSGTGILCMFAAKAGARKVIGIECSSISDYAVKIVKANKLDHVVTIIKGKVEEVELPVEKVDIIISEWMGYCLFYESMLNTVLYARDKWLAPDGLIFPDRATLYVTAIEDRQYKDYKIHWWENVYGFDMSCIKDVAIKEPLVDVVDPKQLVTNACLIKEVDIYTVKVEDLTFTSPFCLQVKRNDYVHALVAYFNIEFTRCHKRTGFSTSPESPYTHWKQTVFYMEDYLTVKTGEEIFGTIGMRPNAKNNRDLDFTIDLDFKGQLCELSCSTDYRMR
rCAG binder = r(CAG) repeat RNA binding; TO-PRO-1 dye displacement fluorescence; inhibition, % at 3 µM; 1.3% of 370,000 active;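 active = inhibition above the plate cutoff, the mean of all test compounds on that plate plus 3 SD, cut at about 35% in these data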;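 note: 0% = DMSO alone and 100% = 100 µM mitoxantrone as full dye displacement; higher means more dye released from RNA so lower well fluorescence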
SIAE inh = blocks human sialic acid acetylesterase; Q9HAT2; SIAE FP-Rh probe binding, fluorescence polarization; inhibition, % at 9.66 µM; 0.69% of 370,000 active;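 active = inhibition above a cutoff: mean of compounds within the control limits plus 3 SD of those, cut at about 17% in these data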;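 note: 0% = plate median of compound wells and 100% = probe without SIAE protein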
mABHD4 FP = inhibitors of mouse ABHD4. purified mABHD4, FP-Rh probe fluorescence polarization. inhibition, % at 8.92 µM. 0.54% of 370,000 active;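 active = inhibition exceeding the mean over every tested compound plus 3 SD, cut at about 30% in these data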;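 note: 0% = plate median of compound wells and 100% = S159A mutant with DMSO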
Target sequence (Q8VD66 whole entry, looked up): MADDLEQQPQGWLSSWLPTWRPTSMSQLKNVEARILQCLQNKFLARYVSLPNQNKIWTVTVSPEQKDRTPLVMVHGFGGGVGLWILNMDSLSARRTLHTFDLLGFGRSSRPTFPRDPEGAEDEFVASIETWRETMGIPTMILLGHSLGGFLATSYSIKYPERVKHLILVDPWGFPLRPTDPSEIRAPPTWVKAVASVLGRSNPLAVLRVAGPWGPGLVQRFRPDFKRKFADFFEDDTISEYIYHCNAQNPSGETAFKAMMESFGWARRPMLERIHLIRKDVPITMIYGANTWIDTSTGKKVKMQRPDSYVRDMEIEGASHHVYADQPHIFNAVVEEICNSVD
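Assay system: mouse ABHD4 enzyme, wild type / Also added: fluorescent activity-based probe FP-Rh / Doses: single nominal dose of 8.92 µM, 0.89% DMSO final / Timing: 45 min compound pre-incubation plus 60 min probe step, 25 °C / Signal: FP readout, ex 525 nm / em 598 nm / Control set: S159A mutant/DMSO as 100%, compound-well median as 0%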
rCAG bind conf = r(CAG) RNA repeat binding, confirmation; shares compounds with rCAG binder; TO-PRO-1 dye displacement fluorescence; inhibition, % at 3 µM; 70% of 4,300 active; AID 652065;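 active = inhibition above a per-plate cutoff, the mean inhibition of sample wells plus 3 SD, cut at about 35% in these data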;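 note: loss of TO-PRO-1 fluorescence as compound displaces dye from 1x1 AA loop RNA; 0% = DMSO only wells and 100% = 100 µM mitoxantrone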
dCAG dye counter = DNA CAG dye complex inhibition counter-screen. shares compounds with rCAG binder. d(CAG) DNA oligo TO-PRO-1 dye displacement, fluorescence. inhibition, % at 3 µM. 94% of 4,300 active. AID 652068;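 active = inhibition above its plate's cutoff, the mean test-well inhibition plus 3 SD, cut at about 4.8% in these data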;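 note: 0% = DNA dye mix with DMSO and 100% = 100 µM mitoxantrone; hits displace the dye from DNA and so lower well fluorescence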
DNA CAG DR = disrupts DNA CAG TO-PRO-1 complex in dose response. 20% of 250 active. shares compounds with rCAG binder. DNA CAG/GTC duplex TO-PRO-1 dye displacement fluorescence. IC50, µM; in the data active = IC50 below about 10 µM
PRMT1 confirm = PRMT1 (human) inhibition, FP confirmation; shares compounds with PRMT1 inh; recombinant His-PRMT1, activity-based probe fluorescence polarization; inhibition, % at 2.79 µM; 42% of 3,300 active; AID 687036;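 active = mean inhibition across replicates above the hit cutoff derived for the earlier primary screen, cut at about 22% in these data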
mABHD4 conf = ABHD4 (mouse) inhibition, FP confirmation; shares compounds with mABHD4 FP; purified mABHD4, FP-Rh probe fluorescence polarization; inhibition, % at 8.92 µM; 55% of 1,800 active; AID 720658;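 active = mean inhibition across replicates above the hit cutoff set in the primary screen, cut at about 30% in these data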;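 note: 0% = wild-type ABHD4 with DMSO and 100% = catalytically dead S159A mutant with DMSO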
The depositor's hits bear a star; i = inactive; · = not tested or not shown. Rows were chosen to be rich in hits. Some 3.3% of all compounds tested hit in one or more screens of this group.

SMILES	TCR-CD3 inh	PRMT1 inh	rCAG binder	SIAE inh	mABHD4 FP	rCAG bind conf	dCAG dye counter	mABHD4 conf	others
CC(=O)Oc1cc2c3c(c1)/C(=C1/SC(=S)NC1=O)C(=O)N3C(C)(C)C=C2C	2.5	5.2	59.4*	6.0	61.2*	91.8*	73.4*	100.7*
O=C(Nc1sc2c(c1C(=O)O)CCCCC2)c1ccccc1	-0.4	10.2	28.9	-0.9	12.2	·	·	·
C[C@@H](N)P(=O)(O)C[C@H](Cc1ccccc1)C(=O)O	·	-11.2	-0.4	-5.5	-3.7	·	·	·
COc1ccc(/C(C)=N/Nc2cccc(C(=O)O)c2)cc1OC	8.6	1.6	2.7	2.8	9.3	·	·	·
CCNc1nc(NCC)nc(N/N=C/c2ccc(N(C)C)cc2)n1	-7.0	2.0	-1.1	0.7	3.6	·	·	·
O=C(c1cc(C2CC2)on1)N(C1CCCCC1)C1CCOCC1	·	3.3	-0.2	-5.2	-2.7	·	·	·
Cc1sc(NC(=O)c2sc3nc4c(C)cccc4cc3c2N)c(C#N)c1C	-15.7	31.1*	67.7*	-13.8	-15.6	60.0*	32.2*	·	PRMT1 confirm=0.2
c1coc(-c2nnc3sc(Cc4cccs4)nn23)c1	7.9	64.0*	35.6*	-2.9	19.4	8.9	5.2*	·	PRMT1 confirm=4.9
CC(C)N=c1scc(-c2cccs2)n1/N=C/c1ccc(O)c(O)c1O	7.1	9.9	46.2*	13.7	40.9*	55.9*	30.6*	54.1*
Cc1ccc(Nc2nc3c([nH]2)c(=O)n(C)c(=O)n3C)cc1	3.0	-1.6	50.6*	5.2	0.6	14.2	14.0*	·
Cc1[nH]n2c(=O)cc(-c3ccc([N+](=O)[O-])cc3)nc2c1-c1ccccc1	4.0	-1.6	91.3*	10.3	48.0*	86.7*	63.5*	72.0*
O=C(C1CCCN(S(=O)(=O)c2ccc(Br)cc2)C1)N1CCOCC1 (stereo unspecified)	7.0	0.1	-4.3	6.3	8.3	·	·	·
Cc1ccc(S(=O)(=O)/N=C2/NC(=O)/C(=C\c3ccco3)S2)cc1	14.6	28.1*	69.0*	-13.0	31.8*	42.7*	11.3*	-19.7	PRMT1 confirm=5.8
O=C(O)c1cccc(-c2ccc(/C=N/Nc3ccc([N+](=O)[O-])cc3)o2)c1	-2.1	-4.2	58.6*	-8.6	38.7*	48.6*	15.3*	52.7*
c1ccc(-n2c(SCc3cccc4ccccc34)nnc2-c2ccccn2)cc1	·	-2.6	3.6	0.8	-2.1	·	·	·
CN(C)c1ccc2cc(S(=O)(=O)O)cc(O)c2c1	-3.1	102.3*	59.0*	1.6	77.5*	33.2	10.3*	54.3*	PRMT1 confirm=32.6*
COc1cccc(/C=N/Nc2snc(SC)c2C#N)c1O	5.4	0.3	74.6*	-24.0	32.9*	48.1*	19.0*	23.1
O=C(Nc1ccc(Br)cc1)OC1CC2CC1[C@H]1CCCCN1[C@H]2Cc1ccccc1 (stereo partly specified)	·	-8.3	7.5	-0.6	-3.8	·	·	·
CCOC(=O)Cc1cc(=O)n2[nH]cc(-c3cccc(Br)c3)c2n1	1.3	-1.2	67.0*	-1.0	31.9*	53.2*	17.3*	21.9
CC(C)n1c(CNC(=O)c2ccccc2F)nnc1SCC(=O)NC1CCCCC1	0.1	33.1*	46.3*	-36.6	7.3	30.4	18.2*	·	PRMT1 confirm=0.3
CNc1ccc(Br)cc(C(=O)/C=C/c2ccc(OC)cc2)c1=O	-1.5	44.0*	41.8*	5.0	41.0*	39.6*	15.2*	·	PRMT1 confirm=39.1*
O=C(O)c1ccc(N/N=C/c2ccc(-c3cccc(Cl)c3)o2)cc1	0.8	4.3	62.5*	16.4	49.5*	49.7*	15.9*	64.8*
COc1ccc(CN2C3=NC(c4ccccc4)CC(=O)N3/C(=C\c3ccccc3)C2c2ccccc2)c(OC)c1 (stereo unspecified)	·	2.6	·	-1.5	-5.8	·	·	·
C/C(=N\Nc1cccc(C(=O)O)c1)c1ccc(Cl)s1	-2.2	42.5*	41.7*	-5.5	39.6*	21.1	3.5	44.8*	PRMT1 confirm=10.4
CCOC(=O)CSc1nc(-c2ccccc2)cc(C(F)(F)F)n1	-3.8	0.8	-6.0	0.7	-5.6	·	·	·
SMILES	TCR-CD3 inh	PRMT1 inh	rCAG binder	SIAE inh	mABHD4 FP	rCAG bind conf	dCAG dye counter	mABHD4 conf	others
CC(=O)Nc1ccc(S(=O)(=O)/N=C2/NC(=O)/C(=C\c3ccco3)S2)cc1	14.5	35.2*	57.2*	-45.0	15.0	29.9	11.5*	·	PRMT1 confirm=13.1
Cc1ccc2c(c1)c(N=Nc1cccc(C(=O)O)c1)c(O)n2C	0.8	3.1	37.8*	-4.3	30.7*	56.2*	12.3*	45.0*	DNA CAG DR=i
COc1ccc(OC)c(/C=N/NC(=O)c2cc(-c3ccc(C)o3)nc3ccccc23)c1	-3.7	29.6*	45.0*	-12.1	-27.1	13.1	12.8*	·	PRMT1 confirm=6.7
Cc1ccc(NC(=O)C2CCCN(c3nnc(-n4cccc4)s3)C2)c(C)c1 (stereo unspecified)	·	1.3	4.0	-4.3	-1.7	·	·	·
COCCNC(=O)C1Nc2ccc(C(F)(F)F)cc2C2C=CCC12 (stereo unspecified)	-3.6	9.1	44.3*	8.3	32.5*	1.9	2.0	0.0
CCOC(=O)C1Nc2ccc(C(=O)O)cc2C2C=CCC12 (stereo unspecified)	8.4	30.2*	61.1*	-3.3	25.4	23.2	5.4*	·	PRMT1 confirm=37.5*
CCCSc1nnc(NC(=O)c2sc3nc(-c4cccs4)ccc3c2N)s1	-2.9	28.4*	36.0*	-11.4	-15.9	68.3*	33.3*	·	PRMT1 confirm=4.6
O=C(OC12CCCN(C1)/C(=C/c1cccc(Cl)c1)C2)c1ccc(Cl)cc1 (stereo unspecified)	·	-2.1	2.5	-3.5	-1.8	·	·	·
O=C(Nc1ccc(Cl)cc1Cl)OC1CCC12CCC(c1ccccc1)CC2 (stereo unspecified)	·	4.1	·	6.1	-11.4	·	·	·

Screens deposited in PubChem BioAssay by The Scripps Research Institute Molecular Screening Center.
